ChEMBL document CHEMBL1124461, “Aromatic dienoyl tetramic acids. Novel antibacterial agents with activity against anaerobes and staphylococci” (J Med Chem, 1989)
Values after ≈ are worked out from the molar mass of the structure shown.

Experiments:
[1] = system: Staphylococcus aureus; assay: Compound is evaluated for cross resistance with DNA gyrase subunit A or B against Staphylococcus aureus 45CR-1 (coumermycin resistant); format: functional
Method in brief: (§1)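 Aerobic MIC by 2-fold dilution on brain–heart infusion agar; values in µg/mL.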

[2] = system: Staphylococcus aureus; assay: Compound is evaluated for cross resistance with DNA gyrase subunit A or B against Staphylococcus aureus 45; format: functional; method in brief: as §1
[3] = system: Staphylococcus aureus; assay: Compound is evaluated for cross resistance with DNA gyrase subunit A or B against Staphylococcus aureus 730A; format: functional; method in brief: as §1
[4] = system: Staphylococcus aureus; assay: Compound is evaluated for cross resistance with DNA gyrase subunit A or B against Staphylococcus aureus 337-113 (norfloxacin-resistant); format: functional; method in brief: as §1
[5] = system: Bacteroides fragilis; assay: Minimum inhibitory concentration against Bacteroides fragilis ATCC 25285; format: functional
Method in brief: (§2)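 Anaerobic MICs by 2-fold dilution in Wilkens-Chalgren broth, reported in micrograms/milliliter.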

[6] = system: Bacteroides thetaiotaomicron; assay: Minimum inhibitory concentration against Bacteroides thetaiotaomicron ATCC 29741; format: functional; method in brief: as §2
[7] = system: Clostridioides difficile; assay: Minimum inhibitory concentration against Clostridium difficile ATCC 9689; format: functional; method in brief: as §2
[8] = system: Clostridium perfringens; assay: Minimum inhibitory concentration against Clostridium perfringens ATCC 13124; format: functional
Method in brief: (§3)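 Anaerobic MIC by 2-fold dilution in Wilkens-Chalgren broth; values in µg/mL.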

[9] = system: Pseudomonas aeruginosa; assay: Minimum inhibitory concentration (MIC) against the cell line Pseudomonas aeruginosa A5007; format: functional
Method in brief: (§4)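 Aerobic MICs by 2-fold dilution on brain–heart infusion agar, reported in micrograms/milliliter.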

[10] = system: Streptococcus pyogenes; assay: Minimum inhibitory concentration (MIC) against the cell line Streptococcus pyogenes EES61; format: functional; method in brief: as §4
[11] = system: Micrococcus luteus; assay: Minimum inhibitory concentration (MIC) against the cell line Micrococcus luteus ATCC 4698; format: functional; method in brief: as §4
[12] = system: Staphylococcus aureus; assay: Minimum inhibitory concentration (MIC) against the cell line Staphylococcus aureus A5177; format: functional; method in brief: as §4
[13] = system: Escherichia coli; assay: Minimum inhibitory concentration (MIC) against the cell line Escherichia coli juhl; format: functional; method in brief: as §4
[14] = system: Escherichia coli; assay: Minimum inhibitory concentration (MIC) against the cell line Escherichia coli H560; format: functional; method in brief: as §4
[15] = system: Staphylococcus aureus; assay: Minimum inhibitory concentration (MIC) against the cell line Staphylococcus aureus ATCC 6538P; format: functional; method in brief: as §4
[16] = system: Streptococcus equinus; assay: Minimum inhibitory concentration (MIC) against the cell line Streptococcus bovis A5169; format: functional; method in brief: as §4
[17] = system: Staphylococcus aureus; assay: Minimum inhibitory concentration (MIC) against the cell line Staphylococcus aureus CMX 686B; format: functional; method in brief: as §4
[18] = system: Staphylococcus epidermidis; assay: Minimum inhibitory concentration (MIC) against the strain Staphylococcus epidermidis 3519
[19] = system: Staphylococcus aureus; assay: Minimum inhibitory concentration (MIC) against the cell line Staphylococcus aureus 45; format: functional; method in brief: as §4
[20] = molecular target: DNA-directed RNA polymerase subunit beta (Escherichia coli K-12) (UniProt P0A8V2); assay: Percent inhibition at a concentration of 100 ug/mL of RNA polymerase isolated from Escherichia coli K12 (Sigma)
[21] = system: Bacteroides fragilis; assay: Compound is evaluated for cross resistance with DNA gyrase subunit A or B against Bacteroides fragilis ATCC 25285; format: functional
[22] = system: Bacteroides fragilis; assay: Compound is evaluated for cross resistance with DNA gyrase subunit A or B against Bacteroides fragilis TirR (tirandamycin resistant); format: functional
[23] = system: Clostridioides difficile; assay: Minimum inhibitory concentration against Clostridium difficile ATCC 9689; 1.6-3.1; format: functional; method in brief: as §2
[24] = system: Clostridium perfringens; assay: Minimum inhibitory concentration against Clostridium perfringens ATCC 13124; 0.05-0.1; format: functional; method in brief: as §3
[25] = system: Bacteroides fragilis; assay: Minimum inhibitory concentration against Bacteroides fragilis ATCC 25285; 0.1-0.8; format: functional; method in brief: as §2
[26] = system: Bacteroides thetaiotaomicron; assay: Minimum inhibitory concentration against Bacteroides thetaiotaomicron ATCC 29741; 0.2-0.8; format: functional; method in brief: as §2

Sequence of DNA-directed RNA polymerase subunit beta (Escherichia coli K-12) (P0A8V2 whole entry, looked up): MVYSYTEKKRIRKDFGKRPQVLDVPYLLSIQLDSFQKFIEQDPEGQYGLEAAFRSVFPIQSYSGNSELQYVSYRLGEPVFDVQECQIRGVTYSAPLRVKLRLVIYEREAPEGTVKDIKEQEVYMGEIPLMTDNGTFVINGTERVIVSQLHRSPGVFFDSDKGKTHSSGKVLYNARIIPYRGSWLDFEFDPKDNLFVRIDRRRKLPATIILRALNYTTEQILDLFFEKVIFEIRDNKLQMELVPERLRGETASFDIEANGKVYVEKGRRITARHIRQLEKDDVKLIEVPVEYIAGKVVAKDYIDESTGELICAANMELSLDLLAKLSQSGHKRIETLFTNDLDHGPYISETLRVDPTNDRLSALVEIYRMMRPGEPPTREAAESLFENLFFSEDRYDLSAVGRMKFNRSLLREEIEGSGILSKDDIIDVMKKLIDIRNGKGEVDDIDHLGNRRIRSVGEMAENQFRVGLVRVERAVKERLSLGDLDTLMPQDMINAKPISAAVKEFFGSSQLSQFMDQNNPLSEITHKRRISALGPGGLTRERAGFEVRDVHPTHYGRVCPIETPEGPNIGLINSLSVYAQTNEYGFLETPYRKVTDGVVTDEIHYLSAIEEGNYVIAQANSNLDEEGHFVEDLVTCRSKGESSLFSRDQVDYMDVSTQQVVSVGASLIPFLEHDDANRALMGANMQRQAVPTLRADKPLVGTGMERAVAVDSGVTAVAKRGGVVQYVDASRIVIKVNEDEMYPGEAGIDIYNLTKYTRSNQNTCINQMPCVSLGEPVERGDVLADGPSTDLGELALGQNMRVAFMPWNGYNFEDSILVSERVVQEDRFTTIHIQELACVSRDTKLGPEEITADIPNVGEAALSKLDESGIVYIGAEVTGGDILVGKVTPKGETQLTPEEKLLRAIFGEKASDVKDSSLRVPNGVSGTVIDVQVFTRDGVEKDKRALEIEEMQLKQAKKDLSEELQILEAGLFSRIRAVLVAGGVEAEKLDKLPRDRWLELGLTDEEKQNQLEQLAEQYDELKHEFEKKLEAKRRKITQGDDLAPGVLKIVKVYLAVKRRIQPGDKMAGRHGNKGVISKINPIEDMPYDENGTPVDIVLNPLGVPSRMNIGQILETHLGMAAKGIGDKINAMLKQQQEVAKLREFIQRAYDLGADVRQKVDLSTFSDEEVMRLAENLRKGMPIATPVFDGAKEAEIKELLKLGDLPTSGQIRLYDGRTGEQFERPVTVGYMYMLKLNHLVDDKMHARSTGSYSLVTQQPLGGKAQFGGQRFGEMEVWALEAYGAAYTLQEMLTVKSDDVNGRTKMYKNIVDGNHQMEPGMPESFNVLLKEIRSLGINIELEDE

## CN1CCN(c2cc3c(cc2F)c(=O)c(C(=O)O)cn3-c2ccc(F)cc2)CC1 [DIFLOXACIN]
[1]
  MIC: 0.25 µg/mL (≈ 0.626 µM)
[2]
  MIC: 0.25 µg/mL (≈ 0.626 µM)
[3]
  MIC: 0.25 µg/mL (≈ 0.626 µM)
[4]
  MIC: 4 µg/mL (≈ 10 µM)

## CCC[C@@H]1C[C@@H](C(=O)N[C@@H]([C@H]2O[C@H](SC)[C@H](O)[C@@H](O)[C@H]2O)[C@H](C)Cl)N(C)C1 [CLINDAMYCIN]
[5]
  MIC: 2 µg/mL (≈ 4.71 µM)
[6]
  MIC: 8 µg/mL (≈ 18.8 µM)
[7]
  MIC: 1 µg/mL (≈ 2.35 µM)
[8]
  MIC: < 0.5 µg/mL

## CC(/C=C/C(=O)C1=C(O)CN(C)C1=O)=C\C1CCc2ccccc2C1 (stereo not drawn)
[5]
  MIC: 125 µg/mL (≈ 370 µM)
[6]
  MIC: 62 µg/mL (≈ 184 µM)
[7]
  MIC: 125 µg/mL (≈ 370 µM)
[8]
  MIC: 125 µg/mL (≈ 370 µM)

## CC(/C=C/C(=O)C1=C(O)CN(C)C1=O)=C\c1cccc2ccccc12
[9]
  MIC: > 100 µg/mL
[5]
  MIC: < 0.5 µg/mL
[6]
  MIC: 2 µg/mL (≈ 6 µM)
[10]
  MIC: 12.5 µg/mL (≈ 37.5 µM)
[11]
  MIC: 6.2 µg/mL (≈ 18.6 µM)
[12]
  MIC: 3.1 µg/mL (≈ 9.3 µM)
[13]
  MIC: > 100 µg/mL
[14]
  MIC: > 100 µg/mL
[15]
  MIC: 3.1 µg/mL (≈ 9.3 µM)
[16]
  MIC: 50 µg/mL (≈ 150 µM)
[7]
  MIC: < 0.5 µg/mL
[17]
  MIC: 3.1 µg/mL (≈ 9.3 µM)
[8]
  MIC: < 0.5 µg/mL
[18]
  MIC: 3.1 µg/mL (≈ 9.3 µM)
[19]
  MIC: 3.1 µg/mL (≈ 9.3 µM)

## CC(/C=C/C(=O)C1=C(O)CN(C)C1=O)=C\c1cnc2ccccc2c1
[5]
  MIC: 2 µg/mL (≈ 5.98 µM)
[6]
  MIC: 4 µg/mL (≈ 12 µM)
[7]
  MIC: 2 µg/mL (≈ 5.98 µM)
[8]
  MIC: 2 µg/mL (≈ 5.98 µM)

## CC(/C=C/C(O)=C1\C(=O)CNC1=O)=C\c1cccc2ccccc12
[9]
  MIC: 100 µg/mL (≈ 313 µM)
[5]
  MIC: 1 µg/mL (≈ 3.13 µM)
[6]
  MIC: 1 µg/mL (≈ 3.13 µM)
[10]
  MIC: 12.5 µg/mL (≈ 39.1 µM)
[11]
  MIC: 12.5 µg/mL (≈ 39.1 µM)
[12]
  MIC: 3.1 µg/mL (≈ 9.71 µM)
[13]
  MIC: 100 µg/mL (≈ 313 µM)
[14]
  MIC: > 100 µg/mL
[15]
  MIC: 3.1 µg/mL (≈ 9.71 µM)
[16]
  MIC: 6.2 µg/mL (≈ 19.4 µM)
[7]
  MIC: 1 µg/mL (≈ 3.13 µM)
[17]
  MIC: 3.1 µg/mL (≈ 9.71 µM)
[8]
  MIC: 1 µg/mL (≈ 3.13 µM)
[18]
  MIC: 6.2 µg/mL (≈ 19.4 µM)
[19]
  MIC: 3.1 µg/mL (≈ 9.71 µM)

## CC(/C=C/C(=O)C1=C(O)CN(C)C1=O)=C\c1c(O)ccc2ccccc12
[5]
  MIC: 31 µg/mL (≈ 88.7 µM)
[6]
  MIC: 31 µg/mL (≈ 88.7 µM)
[7]
  MIC: 16 µg/mL (≈ 45.8 µM)
[8]
  MIC: 16 µg/mL (≈ 45.8 µM)

## CC(/C=C/C(=O)C1=C(O)CN(C)C1=O)=C\c1ccc(-c2ccccc2)cc1
[5]
  MIC: 8 µg/mL (≈ 22.3 µM)
[6]
  MIC: 125 µg/mL (≈ 348 µM)
[7]
  MIC: ≤ 0.5 µg/mL
[8]
  MIC: 31 µg/mL (≈ 86.2 µM)

## CC(/C=C/C(=O)C1=C(O)C(C)N(C)C1=O)=C\c1ccc2ccccc2c1 (stereo not drawn)
[5]
  MIC: 62 µg/mL (≈ 178 µM)
[6]
  MIC: 62 µg/mL (≈ 178 µM)
[7]
  MIC: 62 µg/mL (≈ 178 µM)
[8]
  MIC: 31 µg/mL (≈ 89.2 µM)

## O=C(/C=C/C(Br)=C/c1ccccc1)C1=C(O)CNC1=O
[5]
  MIC: 8 µg/mL (≈ 23.9 µM)
[6]
  MIC: 8 µg/mL (≈ 23.9 µM)
[20]
  inhibition: 7.3%
[7]
  MIC: 8 µg/mL (≈ 23.9 µM)
[8]
  MIC: 31 µg/mL (≈ 92.8 µM)

## CO[C@@H]1[C@@H](OC(=O)c2ccc(C)[nH]2)[C@@H](O)[C@@H](Oc2ccc3c(O)c(NC(=O)c4c[nH]c(C(=O)Nc5c(O)c6ccc(O[C@H]7OC(C)(C)[C@H](OC)[C@@H](OC(=O)c8ccc(C)[nH]8)[C@H]7O)c(C)c6oc5=O)c4C)c(=O)oc3c2C)OC1(C)C [COUMERMYCIN]
[1]
  MIC: 4 µg/mL (≈ 3.6 µM)
[2]
  MIC: 0.008 µg/mL (≈ 0.00721 µM)
[3]
  MIC: 0.008 µg/mL (≈ 0.00721 µM)
[4]
  MIC: 0.008 µg/mL (≈ 0.00721 µM)

## CC(/C=C/C(O)=C1\C(=O)CN(C)C1=O)=C\C(C)C1CCCCC1 (stereo not drawn)
[5]
  MIC: 8 µg/mL (≈ 25.2 µM)
[6]
  MIC: 62 µg/mL (≈ 195 µM)
[7]
  MIC: 2 µg/mL (≈ 6.3 µM)
[8]
  MIC: 2 µg/mL (≈ 6.3 µM)

## CC(/C=C/C(=O)C1=C(O)CN(C)C1=O)=C\c1ccc2ccccc2c1
[1]
  MIC: 0.25 µg/mL (≈ 0.75 µM)
[21]
  MIC: 0.5 µg/mL (≈ 1.5 µM)
[22]
  MIC: 0.5 µg/mL (≈ 1.5 µM)
[9]
  MIC: 100 µg/mL (≈ 300 µM)
[5]
  MIC: < 0.5 µg/mL
[6]
  MIC: 31 µg/mL (≈ 93 µM)
[10]
  MIC: 50 µg/mL (≈ 150 µM)
[11]
  MIC: 1.56 µg/mL (≈ 4.68 µM)
[12]
  MIC: 1.56 µg/mL (≈ 4.68 µM)
[13]
  MIC: 200 µg/mL (≈ 600 µM)
[14]
  MIC: 200 µg/mL (≈ 600 µM)
[15]
  MIC: 1.56 µg/mL (≈ 4.68 µM)
[2]
  MIC: 0.25 µg/mL (≈ 0.75 µM)
[16]
  MIC: 200 µg/mL (≈ 600 µM)
[20]
  inhibition: 12.3%
[7]
  MIC: < 0.5 µg/mL
[17]
  MIC: 1.56 µg/mL (≈ 4.68 µM)
[8]
  MIC: 2 µg/mL (≈ 6 µM)
[18]
  MIC: 1.56 µg/mL (≈ 4.68 µM)
[19]
  MIC: 1.56 µg/mL (≈ 4.68 µM)
[3]
  MIC: 0.25 µg/mL (≈ 0.75 µM)
[4]
  MIC: 0.25 µg/mL (≈ 0.75 µM)

## CC(/C=C/C(=O)C1=C(O)CN(C)C1=O)=C\CC1CCCCC1
[5]
  MIC: 8 µg/mL (≈ 26.4 µM)
[6]
  MIC: 31 µg/mL (≈ 102 µM)
[7]
  MIC: 2 µg/mL (≈ 6.59 µM)
[8]
  MIC: 2 µg/mL (≈ 6.59 µM)

## CC(/C=C/C(=O)C1=C(O)CN(C)C1=O)=C\c1ccc(F)c2ccccc12
[5]
  MIC: 2 µg/mL (≈ 5.69 µM)
[6]
  MIC: 2 µg/mL (≈ 5.69 µM)
[7]
  MIC: 31 µg/mL (≈ 88.2 µM)
[8]
  MIC: 62 µg/mL (≈ 176 µM)

## CC(/C=C/C(O)=C1\C(=O)CNC1=O)=C\[C@@H](C)C1OC2(C)OC(C(=O)[C@@H]3O[C@@]32C)C1C (stereo partly drawn)
[23]
  MIC: 1.6 µg/mL (≈ 3.83 µM)
[24]
  MIC: ≤ 0.05 µg/mL
[20]
  inhibition: 50%
[25]
  MIC: 0.1 µg/mL (≈ 0.24 µM)
[26]
  MIC: 0.2 µg/mL (≈ 0.479 µM)

## CCCCCCCCCCC/C=C(C)/C=C/C(O)=C1\C(=O)CN(C)C1=O
[5]
  MIC: 125 µg/mL (≈ 346 µM)
[6]
  MIC: 125 µg/mL (≈ 346 µM)
[7]
  MIC: 4 µg/mL (≈ 11.1 µM)
[8]
  MIC: 31 µg/mL (≈ 85.7 µM)

## CC(/C=C/C(O)=C1\C(=O)CN(C)C1=O)=C\C(C)C
[5]
  MIC: 31 µg/mL (≈ 124 µM)
[6]
  MIC: 62 µg/mL (≈ 249 µM)
[7]
  MIC: 31 µg/mL (≈ 124 µM)
[8]
  MIC: 31 µg/mL (≈ 124 µM)

## CN1CC(=O)\C(=C(O)/C=C/C=C/c2ccc(N(C)C)cc2)C1=O
[5]
  MIC: 125 µg/mL (≈ 400 µM)
[6]
  MIC: 62 µg/mL (≈ 198 µM)
[7]
  MIC: 31 µg/mL (≈ 99.2 µM)
[8]
  MIC: 31 µg/mL (≈ 99.2 µM)
